Screens from PubChem.
Sampled rows, rich in hits. Any-hit rate of the full collection: about 3.1%.
CTSL1 counter = blocks F. hepatica cathepsin L1 in PFM18AAP counter-screen; AID 1906; inhibition, % at 5.96 µM; 300,000 tested, 0.49% active; recombinant F. hepatica cathepsin L1, Z-Leu-Arg-MCA fluorescence;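 active = inhibition above the mean of all tested compounds plus 3 SD, set per screening campaign, cut at about 17% in these data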
NadD inh = inhibitors of Staphylococcus aureus NadD. purified NadD enzyme, colorimetric absorbance read-out. inhibition, % at 20 µM. 360,000 tested, 0.78% active. AID 602399; in the data active = inhibition above about 26%
Myeloid diff 2 = compounds promoting myeloid differentiation; AID 624256; ER-HoxA9 myeloid progenitors, lysozyme-GFP differentiation, flow cytometry; 360,000 tested, 1% active; calls only at 10 µM;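 active = normalized GFP-positive differentiation at or above the plate's own cutoff, the solvent-only control mean plus 3 SD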;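 also: cells exposed to compound for four days before flow analysis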
PP5 primary = blocks human protein phosphatase 5 activity. P53041. purified PP5c, OMFP substrate fluorescence. inhibition, % at 6.7 µM. 320,000 tested, 0.18% active. AID 1987;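 active = inhibition above the campaign's mean inhibition across all tested compounds plus 3 SD, cut at about 9.5% in these data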
PP1 counter = PP1-alpha (human) inhibition in PP5 counter-screen. purified PP1alpha, OMFP fluorescence. inhibition, % at 6.7 µM. 320,000 tested, 0.9% active. AID 2235;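 active = inhibition above the mean inhibition of all tested compounds plus 3 SD, computed separately for each screening campaign, cut at about 15% in these data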
Target sequence (P62136 whole entry, looked up): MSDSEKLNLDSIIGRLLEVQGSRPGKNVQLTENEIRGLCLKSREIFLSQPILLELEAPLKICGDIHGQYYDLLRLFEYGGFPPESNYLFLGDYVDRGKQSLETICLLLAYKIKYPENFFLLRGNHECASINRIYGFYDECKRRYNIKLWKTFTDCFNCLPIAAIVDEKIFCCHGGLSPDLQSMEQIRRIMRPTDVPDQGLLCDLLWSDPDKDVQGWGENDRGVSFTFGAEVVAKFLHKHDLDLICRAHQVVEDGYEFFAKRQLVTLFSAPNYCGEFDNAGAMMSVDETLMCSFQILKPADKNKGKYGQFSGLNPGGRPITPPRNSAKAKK
core dimer inh = blocks dimerization of HCV core protein | inhibition, % at 5 µM | TR-FRET GST/Flag-core106 dimerization, 1536-well | 300,000 tested, 0.33% active;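 active = inhibition above the mean of all tested compounds plus 3 SD, set per screening campaign, cut at about 45% in these data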
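test system = GST/Flag-tagged HCV core106 proteins | probe or stimulus = Eu donor and XL665 acceptor anti-tag antibodies | times = compound-protein-antibody incubation 4 h at 22.5 °C | signal = TR-FRET, excitation 340 nm, emission 617 and 671 nm | measure = percent inhibition of core106 dimerization signal | controls = wells lacking GST-core106 and wells with excess unlabelled core106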
A number is an active result; - = inactive; . = no result shown; + = active, no number.

SMILES	CTSL1 counter	NadD inh	Myeloid diff 2	PP5 primary	PP1 counter	core dimer inh
CC(C)(C)OC(=O)n1cc(/C=N/NC(=O)c2ccco2)c2ccccc21	-	-	+	-	-	-
Cc1ccc2nc3c(cc(C(N)=S)c(=N)n3CCCOC(C)C)c(=O)n2c1	-	-	+	-	-	-
CCCOc1cc(C)c(S(=O)(=O)NCc2cccs2)cc1C	.	-	-	.	.	.
COc1ccc(OCc2cc(C(=O)NC3CCOCC3)no2)c2ccccc12	-	-	-	-	-	-
COc1cc(C2CC(=O)N3CN(c4ccccc4C)CSC3=C2C#N)cc(OC)c1OC (stereo not given)	-	.	.	-	-	-
Cc1ccc(S(=O)(=O)N2CCN(C(=O)COC(=O)CCOc3ccc(C(C)(C)C)cc3)CC2)cc1	-	-	-	-	-	-
CCOC(=O)c1ccc2ncc(C(=O)OCC)c(NCCN(C)C)c2c1	66	-	-	-	-	-
C#CCOCCOCCOCCNc1nc(N2CCN(C(=O)CCCCCCCCCCNC(=O)[C@H](CO)n3cc(CCCCCN)nn3)CC2)nc(N2CCN(C(=O)CCCCCCCCCCNC(=O)[C@H](CCCN=C(N)N)n3cc(C[C@@H](C)CC)nn3)CC2)n1	-	.	.	-	57.4	-
O=C(O)c1ccccc1CSc1nc2ccccc2n1Cc1ccccc1C(=O)O	-	-	+	-	-	-
COc1ccccc1N(CC(O)CN1C(C)CCCC1C)S(=O)(=O)c1ccccc1 (stereo not given)	-	-	-	-	-	-
CCOC(=O)[C@]12CCC=C1N(Cc1ccccc1)C(=O)[C@H](CC(=O)N1CCN(C(=O)c3ccco3)CC1)C2	.	-	-	.	.	.
NC(=O)c1ccccc1OCC(=O)Nc1ccc2c(c1)OCCO2	.	-	-	.	.	.
CCC(=O)N(C)C[C@H]1Oc2cc(-c3cccnc3)ccc2S(=O)(=O)N([C@H](C)CO)C[C@H]1C	.	-	-	.	.	.
O=[N+]([O-])c1ccc(N/N=C/c2ccc(O)c(O)c2O)c(S(=O)(=O)N2CCOCC2)c1	.	29.0	-	.	.	.
Cc1ccc(C(=O)C(C)OC(=O)CCN=C2NS(=O)(=O)c3ccccc32)cc1 (stereo not given)	-	-	-	-	-	-
Cc1cccc(-c2nc(=S)c3c(n2Cc2ccco2)CCCC3)c1	-	-	-	-	-	63.7
CCCCNC(=O)[C@]1(C)CCC[C@@]2(C)C3CC[C@@]4(C)C[C@]3(CCC21)CC4=O (stereo not given in full)	.	-	-	-	-	.
O=C(N[C@@H]1CCC(=O)N(CC[C@H](Sc2ccc(Br)cc2)c2ccccc2)CC1)OCc1ccccc1	.	-	-	-	16	.
Cc1cccc(OCc2nnc(SCC(=O)N(c3ccccc3)C3CCS(=O)(=O)C3)o2)c1 (stereo not given)	.	-	-	-	-	.
COc1ccc(-c2cc(-c3ccccc3)c(C#N)c(SCC(=O)Nc3ncc(C)s3)n2)cc1	-	-	-	-	-	56
COc1cc(OC)c2c(-c3cccc(-c4cccc(C)c4)c3)cc(=O)oc2c1	.	-	+	.	.	.
CC1CCc2c(sc(NC(=O)c3ccc(Cn4cc([N+](=O)[O-])cn4)o3)c2C#N)C1 (stereo not given)	-	-	-	-	-	84.7
O=C(C1=C[C@@H]2[C@H]3C(=O)N(c4cccc(Cl)c4)C(=O)[C@H]3[C@@H](C(=O)c3ccc(Cl)cc3)N2C=C1)c1ccccc1	-	57	-	-	-	-
Cn1c(SCC(=O)NC2CCCC2)nnc1C(F)(F)F	.	-	-	-	-	.
